APJ antagonist = blocks the human apelin receptor APJ; CHO-K1 APJ beta-arrestin complementation, luminescence; P35414; inhibition, % at 20 µM; actives 0.32% (n = 330,000);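 active = inhibition above about 40% at 20 µM, limit read from the data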;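 also: cells challenged with 10 nM apelin-13 agonist together with compound; plate controls were apelin-13 plus DMSO wells for no effect and DMSO wells lacking apelin-13 for full effect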
CCR6 antag = CCR6 (human) receptor antagonism | actives 0.49% (n = 340,000) | P51684 | CHO-K1 CCR6 PathHunter beta-arrestin, luminescence, CCL20-stimulated | inhibition, % at 20 µM;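 active = compounds whose inhibition of the agonist-driven luminescence signal at 20 µM reaches about 50%, limit read from the data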;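 also: cells stimulated with CCL20 at 14 nM final; plate controls were DMSO with CCL20 for no effect and DMSO without agonist for full effect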
Target sequence (P51684 whole entry, looked up): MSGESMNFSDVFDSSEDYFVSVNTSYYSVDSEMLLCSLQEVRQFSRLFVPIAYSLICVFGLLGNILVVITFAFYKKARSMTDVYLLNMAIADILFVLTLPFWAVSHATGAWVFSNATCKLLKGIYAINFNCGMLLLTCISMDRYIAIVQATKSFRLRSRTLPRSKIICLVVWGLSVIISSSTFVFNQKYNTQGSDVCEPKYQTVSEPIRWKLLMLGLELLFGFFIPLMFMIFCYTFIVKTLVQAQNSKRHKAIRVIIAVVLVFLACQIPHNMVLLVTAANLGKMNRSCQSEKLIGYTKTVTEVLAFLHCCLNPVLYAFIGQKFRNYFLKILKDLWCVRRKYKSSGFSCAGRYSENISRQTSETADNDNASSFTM
EBI2 antag = EBI2 (human) antagonism; actives 0.81% (n = 360,000); AID 651636; P32249; EBI2 beta-arrestin recruitment, luminescence, 7a,25-OHC stimulated; inhibition, % at 5 µM; in the data active = inhibition above about 38%;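 also: enzyme fragment complementation signal reports receptor beta-arrestin coupling in cells; 0% = agonist plus DMSO wells and 100% = wells without agonist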
APJ agonist = agonists of human APJ apelin receptor | activation, % at 20 µM | actives 0.11% (n = 330,000) | CHO-K1 APJ PathHunter beta-arrestin, luminescence; 0% DMSO wells, 100% apelin | P35414;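 active = activation more than six SD over the plate average, tested at 20 µM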;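 also: 0% = DMSO alone and 100% = apelin-13 at 10 nM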
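Material: CHO-K1 APJ beta-arrestin complementation cell line; Input: cell density 1000 per well; Incubation: compound stimulation 90 min at 25 °C, detection 60 min; Signal: luminescence from split beta-galactosidase complementation, Galacton Star/Emerald II substrate; Controls: DMSO-only wells as negative, 10 nM Apelin-13 as positive control.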
CXCR6 inh = CXCR6 (human) receptor inhibition; O00574; CHO-K1 PathHunter CXCR6 beta-arrestin, luminescence; inhibition, % at 20 µM; actives 0.36% (n = 360,000); AID 602244; in the data active = inhibition above about 34%, passing the limit was not always enough;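 also: antagonist mode with CXCL16 agonist at 10 nM final; 0% = 10 nM CXCL16 with DMSO and 100% = unstimulated wells without agonist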
Target sequence (O00574 whole entry, looked up): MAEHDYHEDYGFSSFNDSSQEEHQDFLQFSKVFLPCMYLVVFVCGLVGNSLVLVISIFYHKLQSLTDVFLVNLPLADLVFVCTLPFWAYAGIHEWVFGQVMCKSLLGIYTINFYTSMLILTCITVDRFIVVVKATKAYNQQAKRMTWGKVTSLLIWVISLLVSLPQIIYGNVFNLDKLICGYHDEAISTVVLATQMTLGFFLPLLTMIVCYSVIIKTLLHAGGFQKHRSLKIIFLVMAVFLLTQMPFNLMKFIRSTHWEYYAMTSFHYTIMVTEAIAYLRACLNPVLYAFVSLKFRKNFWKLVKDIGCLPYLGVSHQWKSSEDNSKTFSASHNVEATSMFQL
EBI2 conf = EBI2 (human) antagonism, single concentration confirmation | shares compounds with EBI2 antag | EBI2 beta-arrestin luminescence, 7a,25-OHC antagonism | inhibition, % at 5 µM | actives 29% (n = 2,400) | AID 651997;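 active = inhibition of at least 50%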
EBI2 ag = counter-screen for EBI2 antagonists: EBI2 agonist activity; shares compounds with EBI2 antag; EBI2-expressing cells, agonist mode, luminescence, 60 min; 0% vehicle, 100% 7α,25-dihydroxycholesterol control; activation, % at 5 µM; 2,400 tested, under 10 active;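 active = activation of at least 50%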
bGal cs = beta-galactosidase inhibition counter-screen. shares compounds with EBI2 antag. purified beta-galactosidase, luminescent Galacton Star, 15 min. inhibition, % at 5 µM. actives 1% (n = 2,400). AID 652176;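 active = replicate-average signal at least 3 plate SD below neutral wells, shown as high inhibition, flagging enzyme-inhibiting false positives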;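 also: 0% = DMSO wells with enzyme and 100% = wells lacking enzyme; higher means stronger loss of beta-gal luminescence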
The depositor's hits bear a star; · = not tested or not shown. An excerpt weighted towards active compounds, which were near 1.5% of everything screened.

SMILES | APJ antagonist | CCR6 antag | EBI2 antag | APJ agonist | CXCR6 inh | EBI2 conf | EBI2 ag | bGal cs
CCOCC(=O)N1CCC(Cc2ccccc2)CC1 | 5.8 | -6.2 | 9.8 | 1.2 | -17.0 | · | · | ·
Cc1ccc(NC(=S)Nc2cccc3ccccc23)cc1 | -92.2 | 4.0 | 19.0 | 14.4 | -5.2 | · | · | ·
CCOC(=O)/C(=C\c1ccc(N2CCC(c3ccccc3)=N2)cc1)C(C)=O | · | 18.2 | 47.9* | · | 10.6 | 53.4* | 0.0 | 3.4
Cc1ccc(OCC(=O)N2CCN(C(=O)c3cccs3)CC2)cc1 | -3.9 | -1.9 | 60.1* | -2.4 | -1.9 | 41.1 | 1.4 | -2.9
Cc1ccc(-c2nn(-c3ccccc3)cc2C=C2C(=O)CC(C)(C)CC2=O)cc1 | -15.0 | -25.8 | 53.1* | 5.5 | -14.4 | 52.1* | 2.2 | 10.1
O=C(NC1CCCCC1)C1c2ccccc2OCC(=O)N1Cc1ccco1 (stereo not given) | · | · | -2.3 | · | -4.9 | · | · | ·
COc1ccc(CCNC(=O)c2ccc(CSc3ccc(Cl)cc3)o2)cc1OC | · | · | 28.7 | · | 2.3 | · | · | ·
O=C1C=C(c2ccccc2)C(=O)N1Nc1ccccc1 | 7.7 | · | 3.0 | 11.2 | 31.1 | · | · | ·
Cc1ccc(S(=O)(=O)/C=C2\OCc3ccccc32)cc1 | · | · | -12.0 | · | · | · | · | ·
C(=N\N(c1ccccc1)c1ccccc1)/c1ccc(N2CCOCC2)s1 | 1.0 | 14.4 | 56.1* | -6.0 | 3.9 | 20.4 | 2.2 | 3.7
COc1ccccc1N1CCN(C(=O)c2cc(-c3cccs3)on2)CC1 | -12.1 | -2.5 | 67.2* | -1.5 | -4.2 | 51.8* | 2.8 | 11.4
COc1ccc(CN2C[C@@H](CO)O[C@@H](n3cnc4c(N5CCOCC5)ncnc43)C2)cc1 | · | · | -4.5 | · | -1.3 | · | · | ·
O=c1ccn2c(n1)SC(c1ccccc1)C2 (stereo not given) | · | · | -0.8 | · | -1.2 | · | · | ·
O=C(Nc1cccc(Cl)c1)N1CCN(C/C=C/c2ccccc2)CC1 | -6.6 | 12.1 | 54.7* | 0.3 | -8.1 | 41.2 | 0.0 | -6.3
C[C@H](CO)N1C[C@H](C)[C@H](CN(C)C(=O)Cc2cccnc2)Oc2ncc(Br)cc2C1=O | · | · | -5.7 | · | 3.3 | · | · | ·
O=C(c1cc2ccccc2o1)N1CCN(c2ncccn2)CC1 | -0.7 | 5.3 | 59.0* | -4.1 | -2.5 | 33.8 | -0.8 | -11.1
Cc1cc2oc(C(=O)N3CCN(CCc4ccccn4)CC3)c(C)c2cc1C | 3.7 | 3.4 | 49.8* | 8.9 | -7.0 | 32.2 | 0.8 | 1.8
O=C(CNC(=S)N(Cc1ccccc1F)C1CCCCC1)NCCCN1CCOCC1 | 17.9 | 2.7 | 0.4 | -1.9 | -8.0 | · | · | ·
OC(c1ccc(F)c(F)c1)c1nc(-c2ccc(Cl)cc2)cs1 (stereo not given) | · | · | 5.6 | · | -5.6 | · | · | ·
O=C(/C=C/c1ccc(Cl)cc1)N(Cc1ccccc1)c1ccccn1 | -4.3 | 29.6 | 40.9* | -3.4 | 7.4 | 18.2 | -1.7 | -11.2
CCC(=O)NC(c1ccc(OC)c(OC)c1)c1cc(Cl)c2cccnc2c1O (stereo not given) | · | 6.5 | 17.2 | · | 1.3 | · | · | ·
O=C1N(Cc2ccccc2)CC2(Br)COCOC12O (stereo not given) | · | 9.6 | 2.5 | · | -3.3 | · | · | ·
Cc1ccc2c(c1)cc(C(=O)N1CCN(c3ccccn3)CC1)n2C | 9.1 | 9.4 | 46.7* | -2.8 | 13.5 | 33.9 | -1.7 | -9.1
CCc1ccc(NC(=S)Nc2cccc(OC)c2)cc1 | -4.8 | 6.2 | 49.8* | -4.8 | 9.0 | 20.9 | 2.2 | 3.7
Cc1ccc(OCC(=O)N2CCN(S(=O)(=O)c3ccc4c(c3)OCCO4)CC2)c(C)c1 | 9.9 | 10.4 | 70.4* | -0.6 | 1.9 | 52.9* | 1.9 | 3.5
SMILES | APJ antagonist | CCR6 antag | EBI2 antag | APJ agonist | CXCR6 inh | EBI2 conf | EBI2 ag | bGal cs
COc1ccc(NC(=O)c2sc(=O)n(Cc3ccccc3C#N)c2C)cc1OC | · | · | 0.9 | · | -3.2 | · | · | ·
COc1ccc(C2N(c3ccc(C)cc3)CCN2c2ccc(C)cc2)cc1O | -2.8 | 5.1 | 73.5* | -2.6 | 1.6 | 15.3 | 0.7 | 4.0
COc1ccccc1Cc1c(C(C)(C)C)nc2c3ccccc3ccn12 | · | · | 0.8 | · | 5.3 | · | · | ·
C=CCc1cccc(CNc2nc3ccccc3n2C)c1O | -13.0 | -0.1 | -0.1 | -0.3 | 3.1 | · | · | ·
OC[C@@H]1CN(Cc2cccc(C(F)(F)F)c2)C[C@H](n2cnc3c(NC4CC4)ncnc32)O1 | · | · | 64.8* | · | -4.4 | 61.6* | 3.1 | 8.7
Cc1nn(-c2ccccc2)c(C)c1/C=N/NC(=O)c1cc(-c2cccs2)[nH]n1 | 5.4 | 25.2 | 4.6 | -1.2 | 2.2 | · | · | ·
CN(C)c1ccc(C(=O)C=Cc2ccc([N+](=O)[O-])cc2)cc1 | · | · | 52.7* | · | -7.1 | 26.9 | 0.1 | -7.9
CCOC(=O)N1CCN(CC(=O)Nc2nccs2)CC1 | · | · | -0.9 | · | 5.6 | · | · | ·
CCCS(=O)(=O)N1CCN(C(=O)c2cccnc2)CC1 | 12.0 | -11.3 | -9.9 | 1.3 | -6.0 | · | · | ·
O=C(Oc1ccc(-c2cnc3ccccc3n2)cc1)c1cc([N+](=O)[O-])ccc1Cl | -12.7 | 12.3 | 54.7* | 5.6 | 0.7 | 11.7 | -0.2 | 3.9
COc1ccc(NC(=O)C2CCC(CNS(=O)(=O)c3cccs3)CC2)cc1OC (stereo not given) | 7.9 | 9.9 | 17.8 | 1.3 | 0.0 | · | · | ·
COc1ccccc1OCCNC(=O)CCC(=O)N1CCOCC1 | -23.1 | 0.6 | -0.4 | -2.0 | 1.1 | · | · | ·
CSc1ccc(/C=N/NC(=O)CN2CCN(Cc3ccccc3)CC2)cc1 | -9.3 | 12.9 | 49.6* | -1.1 | -5.6 | 42.0 | 0.1 | -11.4
CN(CCOc1ccc(Cl)cc1)C(=O)C1CCN(C(=O)c2ccc(F)cc2)CC1 | 11.0 | 15.7 | 31.5 | -8.8 | 5.6 | · | · | ·
COCCOC(=O)c1c(NC(=O)CN2CCCc3ccccc32)sc(C(N)=O)c1C | 3.2 | -1.6 | 75.9* | -2.9 | -4.7 | 49.4 | 1.2 | -1.3
O=C(CSC1CN(C(c2ccccc2)c2ccccc2)C1)N/N=C/c1ccccc1 | -4.4 | 16.1 | 48.9* | -4.0 | 11.0 | 34.6 | -0.8 | -10.0
O=C(Nc1ccccc1C(F)(F)F)c1ccc(CN2CCC(Cc3ccccc3)CC2)cc1 | 3.0 | 4.3 | 0.2 | -3.8 | 16.4 | · | · | ·
COc1cccc(CN2CCN(C(=O)c3ccc(-c4ccccc4)cc3)CC2)c1 | -6.7 | -5.3 | 77.5* | -2.2 | 13.3 | 44.9 | 0.6 | 9.2
